Assay results as given in ChEMBL document CHEMBL5715959, “Inhibition of histone methyltransferase EZH2 in Schistosoma mansoni in vitro by GSK343 reduces egg laying and decreases the expression of genes implicated in DNA replication and noncoding RNA metabolism” (2018).
Active and inactive are the calls of the source. The rule behind the calls is not given here.

Tests used:
Schistosoma mansoni [1] = assay: Induction of apoptosis in Schistosoma mansoni assessed as DNA fragmentation at 20 uM incubated for 72 hrs by TUNEL staining based inverted microscope analysis; format: functional, organism-based
Method in brief: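 Schistosomula, 2,000 per well in supplemented M169 after 16 h pre-culture, exposed 72 h to compound or DMSO, then fixed 60 min, permeabilized and TUNEL-labelled for DNA strand breaks. Mounted with DAPI counterstain and imaged by ApoTome fluorescence microscopy at 40× objective.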

Schistosoma mansoni [2] = assay: Antischistosomal activity against Schistosoma mansoni assessed as increased H3K27me1 level in schistosomula at 20 uM incubated for 48 hrs by Western blotting analysis; format: functional, organism-based
Method in brief: (§1)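 About 10,000 schistosomula were treated 48 h with 20 μM GSK343 or vehicle, then sonicated in Triton X-100 lysis buffer with PMSF and protease inhibitors. Supernatant nuclear extract (BCA-quantified, 10 μg) was run on 15% SDS-PAGE and blotted to nitrocellulose. Blots were probed with mark-specific monoclonal antibodies, then IRDye secondaries; infrared imaging was used and signals were normalized to total H3. t-test.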

Schistosoma mansoni [3] = assay: Antischistosomal activity against adult male Schistosoma mansoni assessed as morphological alterations in anterior and posterior regions at 20 uM incubated for 48 hrs by scanning electron microscopy analysis; format: functional, organism-based
Method in brief: (§2)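 Adult couples were taken by perfusion into supplemented RPMI, one couple per well, and adapted 2 h at 37°C, 5% CO2. They were exposed to 20 μM GSK343 or 0.1% DMSO for 24 and 48 h. Fixation used modified Karnovsky with osmium post-fix, followed by ethanol dehydration, critical-point drying, gold sputtering and scanning electron microscopy of tegument surfaces.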

Schistosoma mansoni [4] = assay: Antischistosomal activity against adult female Schistosoma mansoni assessed as damaged tegument in anterior region at 20 uM incubated for 48 hrs by scanning electron microscopy analysis; format: functional, organism-based; method in brief: as §2
Schistosoma mansoni [5] = assay: Antischistosomal activity against Schistosoma mansoni assessed as down-regulated FA binding protein mRNA level in schistosomula at 20 uM incubated for 48 hrs by RT-qPCR analysis; format: functional, organism-based
Method in brief: (§3)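 Schistosomula (supplemented M169) or adult worms (supplemented RPMI) were treated 48 h with 20 μM GSK343 or 0.1% DMSO at 37°C, 5% CO2. qPCR normalizer genes were chosen from RNA-seq data as those with TPM >1 and a treated/control ratio of 0.9–1.1 that were not differentially expressed. Relative expression was calculated by comparative Ct; significance by t-test.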

Schistosoma mansoni [6] = assay: Antischistosomal activity against female Schistosoma mansoni assessed as down-regulated Tyrosinase 2 mRNA level at 20 uM incubated for 48 hrs by RT-qPCR analysis; format: functional, organism-based; method in brief: as §3
Schistosoma mansoni [7] = assay: Cytotoxicity against adult Schistosoma mansoni assessed as reduction in ATP quantification at 50 uM incubated for 48 hrs by CellTiter-Glo Luminescent assay relative to control; format: functional; parameters: scale not given: the % may be the effect or the level left
Method in brief: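 Worm pairs in supplemented RPMI (10% FBS, 37°C, 5% CO2) exposed 48 h to compound or 0.1% DMSO. ATP measured by luminescence in freshly lysed worms and expressed as % of vehicle signal; three replicate experiments, 10 pairs each, mean ± SD.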

Schistosoma mansoni [8] = assay: Antischistosomal activity against female Schistosoma mansoni assessed as down-regulated Tyrosinase 1 mRNA level at 20 uM incubated for 48 hrs by RT-qPCR analysis; format: functional, organism-based; method in brief: as §3
Schistosoma mansoni [9] = assay: Antischistosomal activity against adult Schistosoma mansoni assessed as dead worms at 50 uM incubated for 48 hrs by inverted microscope analysis; format: functional, organism-based
Method in brief: (§4)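 Paired adult worms were cultured in RPMI/10% FBS with antibiotics at 37°C, 5% CO2, with GSK343 or 0.1% DMSO. They were viewed by inverted microscope at 3, 6, 12, 24 and 48 h. Motility was scored on a 0–3 scale (3 full movement, 1.5 partial or immobile but alive, 0 dead); death meant no movement over more than 2 min. Pairing was recorded. Three experiments, each with 10 pairs; mean ± SD.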

Schistosoma mansoni [10] = assay: Antischistosomal activity against female Schistosoma mansoni assessed as down-regulated p14 mRNA level at 20 uM incubated for 48 hrs by RT-qPCR analysis; format: functional, organism-based
Schistosoma mansoni [11] = assay: Antischistosomal activity against adult female Schistosoma mansoni assessed as damaged tegument with extensive sloughing at 20 uM incubated for 24 to 48 hrs by scanning electron microscopy analysis; format: functional, organism-based; conditions: time 24-48 hrs; method in brief: as §2
Schistosoma mansoni [12] = assay: Antischistosomal activity against Schistosoma mansoni assessed as increased length of schistosomula at 20 uM incubated for 24 to 48 hrs by scanning electron microscopy analysis; format: functional; conditions: time 24-48 hrs
Method in brief: (§5)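 Newly transformed schistosomula were held 16 h in M169 with 2% FBS, serotonin, hypoxanthine, hydrocortisone, triiodothyronine and antibiotics at 37°C, 5% CO2, at 2,000 per well. They were then exposed to 20 μM GSK343 or 0.1% DMSO for 24 and 48 h. Fixation was modified Karnovsky (pH 7.4) with 1% osmium post-fix, then ethanol dehydration, critical-point drying, gold coating and SEM. Lengths came from three experiments, each with 20 schistosomula.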

Schistosoma mansoni [13] = assay: Antischistosomal activity against Schistosoma mansoni assessed as deterioration of tegument with blisters at 20 uM incubated for 24 hrs by scanning electron microscopy analysis; format: functional, organism-based; method in brief: as §5
Schistosoma mansoni [14] = assay: Antischistosomal activity against adult Schistosoma mansoni assessed as reduction in pairing of couples at 20 uM incubated for 48 hrs by inverted microscope analysis relative to control; format: functional; parameters: scale not given: the % may be the effect or the level left; method in brief: as §4
Schistosoma mansoni [15] = assay: Antischistosomal activity against adult female Schistosoma mansoni assessed as decrease in number of eggs laid at 20 uM incubated for 24 to 48 hrs by […] analysis relative to control; format: functional; parameters: scale not given: the % may be the effect or the level left; conditions: time 24-48 hrs
Schistosoma mansoni [16] = assay: Antischistosomal activity against Schistosoma mansoni assessed as increased caspase 3/7 activity at 20 uM incubated for 48 hrs by Caspase 3/7 reagent based luminescence assay; format: functional
Method in brief: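 2,000 schistosomula per well were kept in supplemented M169 with 20 μM GSK343 or 0.1% DMSO for 48 h. Medium was replaced, reporter lysis buffer added, then Caspase-Glo 3/7 reagent for 3 h in the dark with agitation before reading luminescence. The negative control lacked reagent. Three experiments, each with 20,000 schistosomula.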

Schistosoma mansoni [17] = assay: Antischistosomal activity against juvenile Schistosoma mansoni assessed as damaged anterior region at 20 to 50 uM incubated for 48 hrs by scanning electron microscopy analysis; format: functional, organism-based; conditions: in the assay text read “at 50 uM” for “at 20 to 50 uM”
Method in brief: (§6)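 Juvenile worms recovered by perfusion, five per well in supplemented RPMI (10% FBS, antibiotics, 37°C, 5% CO2), 2 h adaptation, then exposed 48 h to compound or 0.1% DMSO. Fixed in modified Karnovsky reagent (pH 7.4), washed in cacodylate buffer, post-fixed 1 h in 1% osmium tetroxide, ethanol-dehydrated, critical-point dried, gold-sputtered and imaged by scanning electron microscopy.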

Schistosoma mansoni [18] = assay: Antischistosomal activity against adult female Schistosoma mansoni assessed as presence of blisters in dorsal region at 20 uM incubated for 24 to 48 hrs by scanning electron microscopy analysis; format: functional, organism-based; conditions: time 24-48 hrs; method in brief: as §2
Schistosoma mansoni [19] = assay: Antischistosomal activity against Schistosoma mansoni assessed as increased H3K27ac level in schistosomula at 20 uM incubated for 48 hrs by Western blotting analysis; format: functional, organism-based; method in brief: as §1
Schistosoma mansoni [20] = assay: Antischistosomal activity against Schistosoma mansoni assessed as decreased H3K27me3 level in schistosomula at 20 uM incubated for 48 hrs by Western blotting analysis; format: functional, organism-based; method in brief: as §1
Schistosoma mansoni [21] = assay: Antischistosomal activity against adult male Schistosoma mansoni assessed as lesions of tegument around tubercles at 20 uM incubated for 48 hrs by scanning electron microscopy analysis; format: functional, organism-based; method in brief: as §2
Schistosoma mansoni [22] = assay: Antischistosomal activity against juvenile Schistosoma mansoni assessed as damaged dorsal surface ridge at 20 to 50 uM incubated for 48 hrs by scanning electron microscopy analysis; format: functional, organism-based; conditions: dose 20-50 µM; method in brief: as §6

Compound: CCCc1cc(C)[nH]c(=O)c1CNC(=O)c1cc(-c2ccnc(N3CCN(C)CC3)c2)cc2c1cnn2C(C)C
- Activity (Schistosoma mansoni [1]): Active
- Activity (Schistosoma mansoni [2]): Active
- Activity (Schistosoma mansoni [3]): inactive
- Activity (Schistosoma mansoni [4]): Active
- Activity (Schistosoma mansoni [5]): Active
- Activity (Schistosoma mansoni [6]): Active
- Activity (Schistosoma mansoni [7]): <20%
- Activity (Schistosoma mansoni [8]): Active
- Activity (Schistosoma mansoni [9]): Active
- Activity (Schistosoma mansoni [10]): Active
- Activity (Schistosoma mansoni [11]): Active
- fold change (FC) (Schistosoma mansoni [12]): 1.1
- Activity (Schistosoma mansoni [13]): Active
- Activity (Schistosoma mansoni [14]): ~50%
- Activity (Schistosoma mansoni [15]): 40%
- fold change (FC) (Schistosoma mansoni [16]): 17
- Activity (Schistosoma mansoni [17]): Active
- Activity (Schistosoma mansoni [18]): Active
- Activity (Schistosoma mansoni [19]): Active
- Activity (Schistosoma mansoni [20]): Active
- Activity (Schistosoma mansoni [21]): Active
- Activity (Schistosoma mansoni [22]): Active
